Columns and labels:
Cytochrome P450 2C8 = target: T1, Cytochrome P450 2C8 (Homo sapiens, UniProt P10632); experiment: Activity of human CYP2C8 expressed in microsomes isolated from baculovirus infected insect cell assessed as enzyme-mediated compound formation treated with [14C]-rivoglitazone at 20 uM after 2 hrs by radio-HPLC/LC-MS/MS analysis in presence of NADPH-generating system; assay type: ADME
T1 sequence (P10632 whole entry): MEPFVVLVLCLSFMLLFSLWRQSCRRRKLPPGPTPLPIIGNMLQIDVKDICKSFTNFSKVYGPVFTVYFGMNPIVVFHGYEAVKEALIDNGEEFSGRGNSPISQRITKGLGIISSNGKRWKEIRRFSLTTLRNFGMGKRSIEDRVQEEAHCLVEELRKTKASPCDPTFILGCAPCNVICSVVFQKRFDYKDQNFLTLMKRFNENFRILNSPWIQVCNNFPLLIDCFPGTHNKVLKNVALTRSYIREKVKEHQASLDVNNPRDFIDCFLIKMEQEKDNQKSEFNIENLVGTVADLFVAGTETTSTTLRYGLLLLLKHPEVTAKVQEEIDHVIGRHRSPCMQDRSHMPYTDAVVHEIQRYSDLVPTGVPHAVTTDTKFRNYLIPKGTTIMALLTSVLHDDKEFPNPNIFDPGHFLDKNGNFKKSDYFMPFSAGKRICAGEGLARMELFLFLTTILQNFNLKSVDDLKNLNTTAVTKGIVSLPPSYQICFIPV
Procedure, shortened: (§1)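 Baculovirus/insect-cell microsomes expressing single human CYPs, 1 mg/ml protein, with 50 mM potassium phosphate (pH 7.4) or 100 mM Tris-HCl (pH 7.5). NADPH-generating system: 2 mM NADP⁺, 20 mM glucose 6-phosphate, 2 units/ml G6PDH, 10 mM MgCl₂. [¹⁴C]rivoglitazone at 20 μM, 2 h at 37°C with shaking. Control used insect-cell control supersomes. Stopped with acetonitrile; supernatant concentrated under nitrogen; metabolites analysed by radio-HPLC, LC-MS and LC-MS/MS.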

Cytochrome P450 2C19 [1] = target: T2, Cytochrome P450 2C19 (Homo sapiens, UniProt P33261); experiment: Activity of human CYP2C19 expressed in microsomes isolated from baculovirus infected insect cell assessed as enzyme-mediated compound formation treated with [14C]-rivoglitazone at 20 uM after 2 hrs by radio-HPLC/LC-MS/MS analysis in presence of NADPH-generating system; assay type: ADME; procedure, shortened: as §1
T2 sequence (P33261 whole entry): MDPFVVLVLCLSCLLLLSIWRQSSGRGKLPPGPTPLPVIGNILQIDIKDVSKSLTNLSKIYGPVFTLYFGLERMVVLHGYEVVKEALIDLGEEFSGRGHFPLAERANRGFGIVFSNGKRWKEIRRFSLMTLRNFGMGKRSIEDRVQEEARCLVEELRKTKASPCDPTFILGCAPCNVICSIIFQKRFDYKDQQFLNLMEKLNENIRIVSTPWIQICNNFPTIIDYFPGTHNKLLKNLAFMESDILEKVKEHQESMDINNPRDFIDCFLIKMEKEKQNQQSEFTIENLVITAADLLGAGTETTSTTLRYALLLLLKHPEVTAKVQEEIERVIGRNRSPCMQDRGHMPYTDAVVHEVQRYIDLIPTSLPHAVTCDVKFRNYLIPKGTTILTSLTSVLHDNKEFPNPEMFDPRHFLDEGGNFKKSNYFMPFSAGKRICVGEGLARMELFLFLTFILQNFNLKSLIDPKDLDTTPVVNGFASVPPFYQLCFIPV

Liver microsome = experiment: Drug metabolism in Sprague-Dawley rat liver microsomes assessed as formation of 3-(4-((6-methoxy-1-methyl-1H-benzo[d]imidazol-2-yl)methoxy)phenyl)-2-(methylsulfinyl)propanamide at 20 uM after 2 hrs by radio-HPLC/LC-MS/MS analysis in presence of NADPH-generating system/SAM; assay type: ADME
Cytochrome P450 2C9 = Cytochrome P450 2C9 (Homo sapiens, UniProt P11712); experiment: Activity of human CYP2C9 expressed in microsomes isolated from baculovirus infected insect cell assessed as enzyme-mediated 2-hydroxy-3-(4-((6-methoxy-1-methyl-1H-benzo[d]imidazol-2-yl)methoxy)phenyl)propanamide formation at 20 uM after 2 hrs by radio-HPLC/LC-MS/MS analysis in presence of NADPH-generating system and NADPH-generating system/SAM; assay type: ADME
Cytochrome P450 2C9, sequence (P11712 whole entry): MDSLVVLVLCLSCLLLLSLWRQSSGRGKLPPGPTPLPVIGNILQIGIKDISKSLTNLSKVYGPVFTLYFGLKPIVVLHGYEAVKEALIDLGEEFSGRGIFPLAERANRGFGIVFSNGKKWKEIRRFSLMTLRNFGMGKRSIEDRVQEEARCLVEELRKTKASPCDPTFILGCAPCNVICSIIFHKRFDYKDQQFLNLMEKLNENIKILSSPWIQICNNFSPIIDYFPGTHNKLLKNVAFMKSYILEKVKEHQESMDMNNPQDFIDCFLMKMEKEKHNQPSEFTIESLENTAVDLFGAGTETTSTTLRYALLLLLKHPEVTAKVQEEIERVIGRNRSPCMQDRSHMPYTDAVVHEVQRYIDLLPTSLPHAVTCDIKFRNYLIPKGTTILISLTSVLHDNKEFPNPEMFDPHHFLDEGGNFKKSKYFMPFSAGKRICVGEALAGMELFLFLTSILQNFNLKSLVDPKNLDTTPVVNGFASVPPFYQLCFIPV

[2] = Drug metabolism in rat hepatocytes assessed as formation of 2-mercapto-3-(4-((6-methoxy-1-methyl-1H-benzo[d]imidazol-2-yl)methoxy)phenyl)propanoic acid at 30 uM after 3 hrs by radio-HPLC/LC-MS/MS analysis in presence of UDPGA, UDPGA/SAM and NADPH-generating system; assay type: ADME, cell-based, Hepatocyte
Cytochrome P450 2C19 [3] = target: T2, Cytochrome P450 2C19; experiment: Activity of human CYP2C19 expressed in microsomes isolated from baculovirus infected insect cell assessed as enzyme-mediated (2S,3S,4S,5R,6R)-3,4,5-trihydroxy-6-(5-(4-((6-methoxy-1-methyl-1H-benzo[d]imidazol-2-yl)methoxy)benzyl)-2,4-dioxothiazolidin-3-yl)tetrahydro-2H-pyran-2-carboxylic acid formation at 20 uM after 2 hrs by radio-HPLC/LC-MS/MS analysis in presence of UDPGA and UDPGA/SAM; assay type: ADME
[4] = target: T3, UDP-glucuronosyltransferase 1A4 (Homo sapiens, UniProt P22310); experiment: Activity of human UGT1A4 expressed in microsomes isolated from baculovirus infected insect cell assessed as enzyme-mediated (2S,3S,4S,5R,6R)-6-((1-carboxy-2-(4-((6-methoxy-1-methyl-1H-benzo[d]imidazol-2-yl)methoxy)phenyl)ethylthio)carbonylamino)-3,4,5-trihydroxytetrahydro-2H-pyran-2-carboxylic acid formation at 20 uM after 4 hrs by radio-HPLC/LC-MS/MS analysis in presence of UDPGA; assay type: ADME
T3 sequence (P22310 whole entry): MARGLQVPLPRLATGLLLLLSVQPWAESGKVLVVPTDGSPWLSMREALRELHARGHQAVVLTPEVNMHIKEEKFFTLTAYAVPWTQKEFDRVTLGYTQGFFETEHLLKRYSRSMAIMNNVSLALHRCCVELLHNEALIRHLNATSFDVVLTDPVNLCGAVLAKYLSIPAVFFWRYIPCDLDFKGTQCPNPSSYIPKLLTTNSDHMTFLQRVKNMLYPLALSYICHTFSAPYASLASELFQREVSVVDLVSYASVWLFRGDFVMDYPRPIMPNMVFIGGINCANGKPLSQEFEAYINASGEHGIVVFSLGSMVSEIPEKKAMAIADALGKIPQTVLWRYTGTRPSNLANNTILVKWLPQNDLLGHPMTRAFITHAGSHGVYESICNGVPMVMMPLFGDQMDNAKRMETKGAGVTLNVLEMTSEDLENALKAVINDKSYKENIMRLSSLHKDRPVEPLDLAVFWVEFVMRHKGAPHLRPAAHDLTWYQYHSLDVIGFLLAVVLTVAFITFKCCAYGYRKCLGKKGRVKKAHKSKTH

[5] = target: T4, UDP-glucuronosyltransferase 2B4 (Homo sapiens, UniProt P06133); experiment: Activity of human UGT2B4 expressed in microsomes isolated from baculovirus infected insect cell assessed as enzyme-mediated 2-mercapto-3-(4-((6-methoxy-1-methyl-1H-benzo[d]imidazol-2-yl)methoxy)phenyl)propanoic acid formation at 20 uM after 4 hrs by radio-HPLC/LC-MS/MS analysis in presence of UDPGA; assay type: ADME
T4 sequence (P06133 whole entry): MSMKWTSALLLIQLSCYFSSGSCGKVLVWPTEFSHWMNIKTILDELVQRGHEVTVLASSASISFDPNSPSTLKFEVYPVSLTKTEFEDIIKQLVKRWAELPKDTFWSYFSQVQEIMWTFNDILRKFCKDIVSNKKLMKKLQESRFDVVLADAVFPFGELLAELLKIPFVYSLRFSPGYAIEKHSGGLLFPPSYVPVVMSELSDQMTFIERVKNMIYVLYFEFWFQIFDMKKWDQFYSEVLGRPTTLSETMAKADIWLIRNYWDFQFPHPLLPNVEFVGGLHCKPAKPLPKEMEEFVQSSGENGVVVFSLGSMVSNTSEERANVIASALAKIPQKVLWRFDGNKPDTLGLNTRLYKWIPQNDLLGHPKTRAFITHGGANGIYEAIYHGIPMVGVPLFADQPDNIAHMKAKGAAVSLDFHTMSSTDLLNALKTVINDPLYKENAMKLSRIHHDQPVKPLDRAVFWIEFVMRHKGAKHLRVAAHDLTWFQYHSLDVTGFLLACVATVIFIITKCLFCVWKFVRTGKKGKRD

[6] = Drug metabolism in human hepatocytes assessed as formation of 5-hydroxy-5-(4-((6-methoxy-1-methyl-1H-benzo[d]imidazol-2-yl)methoxy)benzyl)thiazolidine-2,4-dione at 30 uM after 3 hrs by radio-HPLC/LC-MS/MS analysis in presence of NADPH-generating system and NADPH-generating system/SAM; assay type: ADME, cell-based, Hepatocyte

Drug metabolism (Cytochrome P450 2C8) | Drug metabolism (Cytochrome P450 2C19 [1]) | Drug metabolism (Liver microsome) | Drug metabolism (Cytochrome P450 2C9) | Drug metabolism [2] | Drug metabolism (Cytochrome P450 2C19 [3]) | Drug metabolism [4] | Drug metabolism [5] | Drug metabolism [6] | SMILES
metabolite_detected | metabolite_detected |  |  |  |  |  |  |  | COc1ccc2nc(COc3ccc(CC(S)C(=O)O)cc3)n(C)c2c1 (centres undefined)
 |  | metabolite_detected | metabolite_detected | metabolite_not_detected | metabolite_not_detected | metabolite_not_detected | metabolite_not_detected | metabolite_detected | COc1ccc2nc(COc3ccc(C[14CH]4SC(=O)NC4=O)cc3)n(C)c2c1.Cl (racemic)
